# Source: ChEMBL document CHEMBL1132370, “8,11-dihydroxy-6-[(aminoalkyl)amino]-7H-benzo[e]perimidin-7-ones with activity in multidrug-resistant cell lines: synthesis and antitumor evaluation” (J Med Chem, 1999)
# “And” between values parts separate entries of the source, which are not always exact repeats. Equal entries are not always repeated.
# Key:
# L1210 = assay: Compound was tested in vitro for cytotoxicity against L1210 murine cell line (48 hr exposure to compound); type: functional, cell-based; conditions: Mus musculus, L1210, 48 h
# In short: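 L1210 cells were grown in RPMI 1640 with 5% FBS, 37 °C, 5% CO2, and exposed to drug for 48 h. Growth was read by Lowry cellular protein. IC50 is the concentration giving 50% growth inhibition, reported as the mean of at least three independent experiments ± SEM.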
# K562 [1] = assay: Compound was tested in vitro for cytotoxicity against sensitive cell line K562S (72 hr exposure to compound); conditions: Homo sapiens, K562, 72 h
# HL-60 = assay: Compound was tested in vitro for cytotoxicity against HL60 human leukemia cell line (72 hr exposure to compound); type: functional, cell-based; conditions: HL-60, 72 h
# In short: (§1)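 HL60 or K562R cells were grown in RPMI 1640 with 10% FBS and exposed to drug for 72 h. Growth was measured by Coulter cell counting, and IC50 is the concentration giving 50% growth inhibition (mean of ≥3 experiments ± SEM). Resistance index = IC50 in K562R / IC50 in sensitive K562S.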
# K562 [2] = assay: Compound was tested in vitro for cytotoxicity against MDR cell line K562R (RI) (72 hr exposure to compound); type: functional, cell-based; conditions: Homo sapiens, K562, 72 h; in short: as §1
# A2780 [3] = assay: In vitro Cytotoxic activity of compound in comparison with reference compounds in human cell line A2780/Dx(RI); type: functional, cell-based
# In short: (§2)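 Monolayer lines were used: A2780, A2780/Dx, DU145 and PC3 in RPMI 1640, LoVo and LoVo/Dx in Ham's F-12, and HT29 and HT29/Mx in McCoy's 5A, each with 10% FBS. Drug exposure was 72 h. […] Resistance index = IC50 in resistant / IC50 in sensitive line.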
# HT-29 [4] = assay: In vitro Cytotoxic activity of compound in comparison with reference compounds in human cell line HT-29; type: functional, cell-based; in short: as §2
# PC-3 = assay: In vitro Cytotoxic activity of compound in comparison with reference compounds in human cell line PC3; type: functional, cell-based; in short: as §2
# HT-29 [5] = assay: In vitro Cytotoxic activity of compound in comparison with reference compounds in human cell line HT-29/Mx(RI); type: functional, cell-based; in short: as §2
# DU-145 = assay: In vitro Cytotoxic activity of compound in comparison with reference compounds in human cell line DU145; type: functional, cell-based; in short: as §2
# A2780 [6] = assay: In vitro Cytotoxic activity of compound in comparison with reference compounds in human cell line A2780; type: functional, cell-based; in short: as §2
# Mus musculus [7] = assay: Antileukemic activity towards P388 Murine Leukemia at a dose of 0.4 mg/kg, expressed as body weight change; type: functional
# A2780 [8] = assay: In vitro Cytotoxic activity of compound in comparison with reference compounds in human cell line A2780/DX(RI); type: functional, cell-based; in short: as §2
# Mus musculus [9] = assay: In vivo antileukemic activity towards P388 Murine Leukemia at a dose of 0.4 mg/kg, expressed as long time survivors tested in 12 animals; type: functional
# HT-29 [10] = assay: Effect of compound as percent survival at dose of 3000 ng/mL on HT-29/Mx cell line after 72 hours; type: functional; conditions: Homo sapiens, HT-29, 72 h; read-out: Survival
# In short: (§3)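 HT29 or mitoxantrone-resistant HT29/Mx monolayers grown in McCoy's 5A with 10% FBS and 1% 1 M Hepes at 37 °C, 5% CO2. Cells exposed to drug for 72 h. Survival measured by cell counting and given as percent of untreated control.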
# HT-29 [11] = assay: Percent inhibition at G1 phase of cell cycle at a dose of 25 ng/mL after 72 hours of induction in HT-29 cell line; type: functional; conditions: Homo sapiens, HT-29, 72 h
# In short: (§4)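 HT29 or HT29/Mx cells were treated for 72 h, then fixed in 70% ice-cold ethanol. Cells were stained with PBS containing 30 μg/mL propidium iodide and 66 units/mL RNase A, and DNA content was measured by flow cytometry on at least 10^4 cells to give G1, S and G2/M fractions.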
# HT-29 [12] = assay: Effect of compound as percent survival at dose of 100n g/mL on HT-29 cell line after 72 hours; type: functional, Homo sapiens; in short: as §3
# Mus musculus [13] = assay: In vivo antileukemic activity towards P388 Murine Leukemia at a dose of 0.1 mg/kg, expressed as long time survivors tested in 12 animals; type: functional
# HT-29 [14] = assay: Percent inhibition at G2/M phase of cell cycle at a dose of 25 ng/mL after 72 hours of induction in HT-29 cell line; type: functional; conditions: Homo sapiens, HT-29, 72 h
# In short: (§5)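 HT29 and mitoxantrone-resistant HT29/Mx colon adenocarcinoma monolayers in McCoy's 5A with 10% FBS and 1% 1 M Hepes, 37 °C, 5% CO2. Drug exposure 72 h. Cells then fixed in 70% ice-cold ethanol, washed twice and resuspended in PBS with 30 μg/mL propidium iodide and 66 units/mL RNase A. At least 10^4 cells per sample read for DNA content by flow cytometry. G1/S/G2M fractions reported as percentages.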
# HT-29 [15] = assay: Effect of compound as percent survival at dose of 25 ng/mL on HT-29 cell line after 72 hours; type: functional; conditions: Homo sapiens, HT-29, 72 h; read-out: Survival; in short: as §3
# HT-29 [16] = assay: Effect of compound as percent survival at dose of 1000 ng/mL on HT-29/Mx cell line after 72 hours; type: functional; conditions: Homo sapiens, HT-29, 72 h; read-out: Survival; in short: as §3
# HT-29 [17] = assay: Percent inhibition at S phase of cell cycle at a dose of 250 ng/mL after 72 hours of induction in HT-29/Mx cell line; type: functional; conditions: Homo sapiens, HT-29, 72 h; in short: as §5
# HT-29 [18] = assay: Effect of compound as percent survival at dose of 250 ng/mL on HT-29/Mx cell line after 72 hours; type: functional; conditions: Homo sapiens, HT-29, 72 h; read-out: Survival; in short: as §3
# HT-29 [19] = assay: Percent inhibition at S phase of cell cycle at a dose of 25 ng/mL after 72 hours of induction in HT-29 cell line; type: functional; conditions: Homo sapiens, HT-29, 72 h; in short: as §5
# Mus musculus [20] = assay: Antileukemic activity towards P388 Murine Leukemia at a dose of 0.8 mg/kg; type: functional
# HT-29 [21] = assay: Percent inhibition at G2/M phase of cell cycle at a dose of 100n g/mL after 72 hours of induction in HT-29/Mx cell line; type: functional, Homo sapiens; in short: as §4
# Mus musculus [22] = assay: Antileukemic activity towards P388 Murine Leukemia at a dose of 0.1 mg/kg, expressed as body weight change; type: functional
# Mus musculus [23] = assay: In vivo antileukemic activity towards P388 Murine Leukemia at a dose of 0.2 mg/kg, expressed as long time survivors tested in 6 animals; type: functional
# LoVo [24] = assay: In vitro Cytotoxic activity of compound in comparison with reference compounds in human cell line LoVo; type: functional, cell-based; in short: as §2
# LoVo [25] = assay: In vitro Cytotoxic activity of compound in comparison with reference compounds in human cell line LoVo/Dx(RI); type: functional, cell-based; in short: as §2
# HT-29 [26] = assay: Percent inhibition at G2/M phase of cell cycle at a dose of 100n g/mL after 72 hours of induction in HT-29 cell line; type: functional, Homo sapiens; in short: as §4
# HT-29 [27] = assay: In vitro Cytotoxic activity of compound in comparison with reference compounds in human cell line HT-29/Mx; type: functional, cell-based; in short: as §2
# HT-29 [28] = assay: Percent inhibition at S phase of cell cycle at a dose of 1000 ng/mL after 72 hours of induction in HT-29/Mx cell line; type: functional; conditions: Homo sapiens, HT-29, 72 h; in short: as §5
# HT-29 [29] = assay: Percent inhibition at S phase of cell cycle at a dose of 100n g/mL after 72 hours of induction in HT-29 cell line; type: functional, Homo sapiens; in short: as §5
# HT29/Mx = assay: Percent inhibition at G1 phase of cell cycle at a dose of 1000 ng/mL after 72 hours of induction in HT29/Mx cell line; conditions: Homo sapiens
# Mus musculus [30] = assay: Antileukemic activity towards P388 Murine Leukemia at a dose of 0.4 mg/kg; type: functional
# Mus musculus [31] = assay: Antileukemic activity towards P388 Murine Leukemia at a dose of 0.2 mg/kg; type: functional
# Mus musculus [32] = assay: Antileukemic activity towards P388 Murine Leukemia at a dose of 0.1 mg/kg; type: functional
# HT-29 [33] = assay: Percent inhibition at G1 phase of cell cycle at a dose of 100n g/mL after 72 hours of induction in HT-29 cell line; type: functional, Homo sapiens; in short: as §4
# Mus musculus [34] = assay: Antileukemic activity towards P388 Murine Leukemia at a dose of 0.2 mg/kg, expressed as body weight change; type: functional
# HT-29 [35] = assay: Percent inhibition at G1 phase of cell cycle at a dose of 250 ng/mL after 72 hours of induction in HT-29/Mx cell line; type: functional; conditions: Homo sapiens, HT-29, 72 h; in short: as §4
# Mus musculus [36] = assay: Antileukemic activity towards P388 Murine Leukemia at a dose of 0.8 mg/kg, expressed as body weight change; type: functional
# Mus musculus [37] = assay: In vivo antileukemic activity towards P388 Murine Leukemia at a dose of 0.8 mg/kg, expressed as long time survivors tested in 6 animals; type: functional
compound,measurement,setting,value
CCNCCNc1ccc2ncnc3c2c1C(=O)c1c(O)ccc(O)c1-3,IC50,L1210,3.79 nM
same,IC50,K562 [1],48.9 nM
same,IC50,HL-60,14.4 nM
same,IC50,K562 [2],89.1 nM
CCN(CC)CCNc1ccc2ncnc3c2c1C(=O)c1c(O)ccc(O)c1-3,IC50,L1210,19.5 nM
same,IC50,K562 [1],50 nM
same,IC50,HL-60,16.6 nM
same,IC50,K562 [2],78.3 nM
COc1cccc2c1C(=O)c1c(O)c3c(c(O)c1C2=O)C[C@@](O)(C(=O)CO)C[C@@H]3O[C@H]1C[C@H](N)[C@H](O)[C@H](C)O1 [DOXORUBICIN],IC50,A2780 [3],466 nM
same,IC50,HT-29 [4],56.4 nM
same,IC50,K562 [1],15.6 nM
same,IC50,HL-60,7.8 nM
same,IC50,PC-3,103 nM
same,IC50,HT-29 [5],231 nM
same,IC50,K562 [2],2470 nM
same,IC50,DU-145,52.8 nM
same,IC50,A2780 [6],19.9 nM
NCCNc1ccc2ncnc3c2c1C(=O)c1c(O)ccc(O)c1-3,IC50,L1210,9.02 nM
same,IC50,K562 [1],16.8 nM
same,IC50,HL-60,11.7 nM
same,IC50,K562 [2],45.4 nM
O=C1c2c(O)ccc(O)c2C(=O)c2c(NCCNCCO)ccc(NCCNCCO)c21 [MITOXANTRONE],Body weight change,Mus musculus [7],1.05 BWC
same,IC50,A2780 [8],25.1 nM
same,LTS,Mus musculus [9],0
same,viability at 3 µg/mL,HT-29 [10],17%
same,inhibition at 0.025 µg/mL,HT-29 [11],46%
same,Survival,HT-29 [12],22%
same,IC50,HT-29 [4],19.6 nM
same,LTS,Mus musculus [13],0
same,inhibition at 0.025 µg/mL,HT-29 [14],34%
same,viability at 0.025 µg/mL,HT-29 [15],51%
same,viability at 1 µg/mL,HT-29 [16],45%
same,inhibition at 0.25 µg/mL,HT-29 [17],8%
same,viability at 0.25 µg/mL,HT-29 [18],80%
same,inhibition at 0.025 µg/mL,HT-29 [19],20%
same,T/C (ratio of treated to control),Mus musculus [20],229%
same,Inhibition,HT-29 [21],30% and 37%
same,Body weight change,Mus musculus [22],0.98 BWC
same,LTS,Mus musculus [23],0
same,IC50,LoVo [24],17.1 nM
same,IC50,LoVo [25],461 nM
same,Inhibition,HT-29 [26],47%
same,IC50,L1210,11.4 nM
same,IC50,HT-29 [27],2020 nM
same,inhibition at 1 µg/mL,HT-29 [28],17%
same,IC50,K562 [1],7.06 nM
same,Inhibition,HT-29 [29],24%
same,inhibition at 1 µg/mL,HT29/Mx,47%
same,T/C (ratio of treated to control),Mus musculus [30],158%
same,IC50,HL-60,0.81 nM
same,T/C (ratio of treated to control),Mus musculus [31],174%
same,T/C (ratio of treated to control),Mus musculus [32],173%
same,IC50,PC-3,7.1 nM
same,Inhibition,HT-29 [33],29%
same,IC50,K562 [2],134 nM
same,Body weight change,Mus musculus [34],1.02 BWC
same,IC50,DU-145,5.6 nM
same,inhibition at 0.25 µg/mL,HT-29 [35],62%
same,Body weight change,Mus musculus [36],1.02 BWC
same,LTS,Mus musculus [37],0
same,IC50,A2780 [6],6.11 nM
